Test results taken from ChEMBL document CHEMBL3763019, “Discovery of benzenesulfonamide derivatives as potent PI3K/mTOR dual inhibitors with in vivo efficacies against hepatocellular carcinoma” (Bioorg Med Chem, 2016).

What was measured:
U-251 = test: Antiproliferative activity against human U251 cells incubated for 48 hrs by sulforhodamine B assay; format: functional; details: U-251, 48 h
[1] = Antiproliferative activity against human SF295 cells incubated for 48 hrs by sulforhodamine B assay; format: functional; details: SF-295, 48 h
Summary of the method: (§1)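 Run externally by the US National Cancer Institute as part of its 60 human cancer cell line cytotoxicity screen (NCI-60).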

[2] = Antiproliferative activity against human Caki1 cells incubated for 48 hrs by sulforhodamine B assay; format: functional; details: CAKI-1, 48 h; summary of the method: as §1
[3] = Antiproliferative activity against human Hs 578T cells incubated for 48 hrs by sulforhodamine B assay; format: functional
[4] = Antiproliferative activity against human HOP92 cells incubated for 48 hrs by sulforhodamine B assay; format: functional; details: HOP-92, 48 h
[5] = Antiproliferative activity against human NCI60 incubated for 48 hrs by sulforhodamine B assay; format: functional; details: NCI60, 48 h; summary of the method: as §1
[6] = Cytotoxicity against human HCT116 cells after 72 hrs by MTT assay; format: functional, cell-based; details: HCT-116, 72 h
Summary of the method: (§2)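 Log-phase cells at 40,000–50,000 cells/mL in DMEM with 10% FBS and antibiotics were seeded and cultured overnight at 37 °C, 5% CO₂. Compounds were diluted in DMSO/PBS from 10^-4 to 10^-9 M and applied for 72 h. MTT (5 mg/mL stock) was then added for 4 h and absorbance read at 570 nm. IC50 came from nonlinear regression on triplicate wells, averaged.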

CCRF-CEM = test: Antiproliferative activity against human CCRF-CEM cells incubated for 48 hrs by sulforhodamine B assay; format: functional; summary of the method: as §1
MCF7 = test: Antiproliferative activity against human MCF7 cells incubated for 48 hrs by sulforhodamine B assay; format: functional; details: MCF7, 48 h; summary of the method: as §1
MDA-MB-231 = test: Cytotoxicity against human MDA-MB-231 cells after 72 hrs by MTT assay; format: functional, cell-based; details: MDA-MB-231, 72 h; summary of the method: as §2
Mus musculus = test: Toxicity in BALB/C nude mouse xenografted with human Bel7404 cells assessed as mortality at 30 mg/kg, po qd for 14 consecutive days; format: organism-based; details: in vivo
Summary of the method: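 Male BALB/C nude mice were implanted with BEL-7404 cells. When tumors reached 100–300 mm³ (after 12 days), mice were randomized to 6 per treatment group and 8 controls. The drug, suspended in 5% polysorbate 80 in water, was given orally once daily for 14 days from day 13. Body weight and mortality were tracked during dosing, and mice were sacrificed on day 29.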

MDA-MB-435 = test: Antiproliferative activity against human MDA-MB-435 cells incubated for 48 hrs by sulforhodamine B assay; format: functional; details: MDA-MB-435, 48 h; summary of the method: as §1
A549 [7] = test: Cytotoxicity against human A549 cells after 72 hrs by MTT assay; format: functional, cell-based; details: A549, 72 h; summary of the method: as §2
A498 = test: Antiproliferative activity against human A498 cells incubated for 48 hrs by sulforhodamine B assay; format: functional; details: A498, 48 h; summary of the method: as §1
NCI-H460 = test: Antiproliferative activity against human NCI-H460 cells incubated for 48 hrs by sulforhodamine B assay; format: functional; details: NCI-H460, 48 h; summary of the method: as §1
[8] = Antiproliferative activity against human SF539 cells incubated for 48 hrs by sulforhodamine B assay; format: functional; details: SF-539, 48 h; summary of the method: as §1
[9] = Antiproliferative activity against human OVCAR3 cells incubated for 48 hrs by sulforhodamine B assay; format: functional; details: OVCAR-3, 48 h; summary of the method: as §1
NCI-H226 = test: Antiproliferative activity against human NCI-H226 cells incubated for 48 hrs by sulforhodamine B assay; format: functional; details: NCI-H226, 48 h; summary of the method: as §1
[10] = biological target: Phosphatidylinositol 4,5-bisphosphate 3-kinase catalytic subunit alpha isoform (Homo sapiens, UniProt P42336); test: Inhibition of PI3K-alpha (unknown origin) using PIP2 as substrate incubated for 1 hr by Kinase-Glo luminescent kinase assay
A549 [11] = test: Inhibition of insulin-stimulated PI3K in human A549 cells assessed as suppression of AKT phosphorylation at Ser473 after 30 mins by Western blot analysis; format: cell-based
Summary of the method: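 A549 cells were insulin-stimulated for 2 h, then exposed to four compound concentrations for 30 min. Lysis was in ice-cold RIPA buffer, protein was quantified by BCA, and lysates were run on 10% SDS-PAGE and transferred to nitrocellulose. Detection was by infrared imaging, with β-actin as loading control.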

[12] = biological target: Phosphatidylinositol 4,5-bisphosphate 3-kinase catalytic subunit beta isoform (Homo sapiens, UniProt P42338); test: Inhibition of PI3K-beta (unknown origin) at 10 nM after 40 mins by ADP-Glo luminescent kinase assay
Summary of the method: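 Final enzyme was PI3Kβ 4.8 nM and PI3Kγ 7.6 nM. ADP-Glo reagent stopped the reaction (40 min), then detection reagent was added (60 min) and luminescence read. Percent inhibition was derived from RLU.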

NCI-H522 = test: Antiproliferative activity against human NCI-H522 cells incubated for 48 hrs by sulforhodamine B assay; format: functional; details: NCI-H522, 48 h; summary of the method: as §1
[13] = read-out: pLC50 (the source's name) (converted)

Sequence of Phosphatidylinositol 4,5-bisphosphate 3-kinase catalytic subunit beta isoform (P42338 whole entry, looked up, canonical isoform): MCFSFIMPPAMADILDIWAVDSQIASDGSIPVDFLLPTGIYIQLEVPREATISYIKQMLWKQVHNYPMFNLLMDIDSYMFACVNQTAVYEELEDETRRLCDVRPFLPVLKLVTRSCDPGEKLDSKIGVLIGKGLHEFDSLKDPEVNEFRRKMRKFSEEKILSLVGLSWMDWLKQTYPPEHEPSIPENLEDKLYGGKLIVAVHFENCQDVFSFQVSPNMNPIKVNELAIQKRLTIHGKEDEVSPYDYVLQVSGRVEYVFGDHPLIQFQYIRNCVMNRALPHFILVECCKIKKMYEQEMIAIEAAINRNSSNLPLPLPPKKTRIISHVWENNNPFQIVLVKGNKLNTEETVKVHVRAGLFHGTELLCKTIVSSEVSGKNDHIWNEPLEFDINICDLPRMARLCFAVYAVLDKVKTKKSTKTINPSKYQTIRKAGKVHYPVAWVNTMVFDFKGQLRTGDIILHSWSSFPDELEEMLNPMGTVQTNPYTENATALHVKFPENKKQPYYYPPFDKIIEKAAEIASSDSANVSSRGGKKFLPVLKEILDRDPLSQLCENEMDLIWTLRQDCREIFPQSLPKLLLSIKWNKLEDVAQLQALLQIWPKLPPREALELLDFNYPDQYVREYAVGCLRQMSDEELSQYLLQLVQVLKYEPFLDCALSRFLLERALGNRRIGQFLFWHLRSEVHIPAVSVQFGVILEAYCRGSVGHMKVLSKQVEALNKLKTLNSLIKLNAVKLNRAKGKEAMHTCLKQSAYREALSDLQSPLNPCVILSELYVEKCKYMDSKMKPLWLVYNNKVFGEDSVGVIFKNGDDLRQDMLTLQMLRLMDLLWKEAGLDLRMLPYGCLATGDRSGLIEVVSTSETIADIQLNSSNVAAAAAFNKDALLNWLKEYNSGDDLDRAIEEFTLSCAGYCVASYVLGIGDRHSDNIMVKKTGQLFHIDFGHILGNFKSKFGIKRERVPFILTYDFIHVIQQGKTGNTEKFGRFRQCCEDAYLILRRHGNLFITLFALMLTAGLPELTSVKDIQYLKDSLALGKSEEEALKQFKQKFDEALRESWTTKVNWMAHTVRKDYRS
Sequence of Phosphatidylinositol 4,5-bisphosphate 3-kinase catalytic subunit alpha isoform (P42336 whole entry, canonical isoform): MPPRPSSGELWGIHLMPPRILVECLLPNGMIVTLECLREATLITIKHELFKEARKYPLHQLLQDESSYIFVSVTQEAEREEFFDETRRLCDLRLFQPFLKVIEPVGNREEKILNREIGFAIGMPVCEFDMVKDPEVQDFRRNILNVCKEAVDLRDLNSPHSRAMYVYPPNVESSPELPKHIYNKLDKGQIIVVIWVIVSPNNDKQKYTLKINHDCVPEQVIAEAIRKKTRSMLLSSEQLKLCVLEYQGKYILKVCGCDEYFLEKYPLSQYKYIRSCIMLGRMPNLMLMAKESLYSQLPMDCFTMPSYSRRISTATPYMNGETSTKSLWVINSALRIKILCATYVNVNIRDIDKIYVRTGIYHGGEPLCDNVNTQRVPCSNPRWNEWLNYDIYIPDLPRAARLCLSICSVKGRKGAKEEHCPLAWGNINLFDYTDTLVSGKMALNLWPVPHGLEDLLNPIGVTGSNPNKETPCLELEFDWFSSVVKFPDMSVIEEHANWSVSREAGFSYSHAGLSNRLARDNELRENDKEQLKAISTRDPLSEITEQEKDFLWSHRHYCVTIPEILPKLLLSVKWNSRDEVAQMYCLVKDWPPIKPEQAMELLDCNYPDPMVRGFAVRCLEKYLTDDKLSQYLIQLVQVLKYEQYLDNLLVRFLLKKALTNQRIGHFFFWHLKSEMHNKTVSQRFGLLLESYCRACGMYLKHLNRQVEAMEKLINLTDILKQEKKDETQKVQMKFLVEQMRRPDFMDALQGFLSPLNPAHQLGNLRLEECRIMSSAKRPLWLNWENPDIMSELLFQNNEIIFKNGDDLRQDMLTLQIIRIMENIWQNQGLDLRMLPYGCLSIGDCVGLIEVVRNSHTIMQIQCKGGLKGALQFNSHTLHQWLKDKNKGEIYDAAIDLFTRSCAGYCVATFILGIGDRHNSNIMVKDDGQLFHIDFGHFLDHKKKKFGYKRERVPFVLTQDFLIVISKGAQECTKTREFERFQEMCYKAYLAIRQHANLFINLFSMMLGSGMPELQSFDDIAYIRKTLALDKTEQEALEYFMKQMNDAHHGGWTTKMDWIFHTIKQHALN

Compound `COc1ncc(-c2ccc3nccc(C#CCN4CCN(S(C)(=O)=O)CC4)c3c2)cc1NS(=O)(=O)c1ccc(F)cc1F` has a GI50 (U-251) of 178 nM, a CC50 (U-251; [13]) of 4680 nM and a TGI (U-251; read-out: pTGI (converted)) of 1510 nM. It also gave a GI50 [1] of 74.1 nM, a CC50 [1, 13] of 29500 nM and a TGI ([1]; read-out: pTGI (converted)) of 1000 nM. It also gave a GI50 [2] of 155 nM, a CC50 [2, 13] of 40700 nM and a TGI ([2]; read-out: pTGI (converted)) of 13800 nM. The GI50 [3] was 18.6 nM, the CC50 [3, 13] was over 100000 nM and the GI50 [4] was 13.8 nM. For the same compound, the CC50 [4, 13] was 58900 nM, the GI50 [5] was 65 nM and the IC50 [6] was 930 nM. For the same compound, the GI50 (CCRF-CEM) was 148 nM, the CC50 (CCRF-CEM; [13]) was over 100000 nM and the TGI (CCRF-CEM; read-out: pTGI (converted)) was 2570 nM. It also gave a GI50 (MCF7) of under 10 nM, a CC50 (MCF7; [13]) of 49000 nM and a TGI (MCF7; read-out: pTGI (converted)) of 1780 nM. For the same compound, the IC50 (MDA-MB-231) was 1440 nM, the Activity (Mus musculus) was “Non-toxic” and the GI50 (MDA-MB-435) was 75.9 nM. For the same compound, the CC50 (MDA-MB-435; [13]) was 6610 nM, the TGI (MDA-MB-435; read-out: pTGI (converted)) was 1070 nM and the IC50 (A549 [7]) was 1780 nM. The GI50 (A498) was 37.1 nM, the CC50 (A498; [13]) was 2190 nM and the TGI (A498; read-out: pTGI (converted)) was 245 nM. For the same compound, the GI50 (NCI-H460) was 51.3 nM, the CC50 (NCI-H460; [13]) was 30900 nM and the TGI (NCI-H460; read-out: pTGI (converted)) was 2140 nM. The GI50 [8] was 55 nM, the CC50 [8, 13] was 2690 nM and the TGI ([8]; read-out: pTGI (converted)) was 363 nM. It also gave a GI50 [9] of 51.3 nM, a CC50 [9, 13] of 6610 nM and a TGI ([9]; read-out: pTGI (converted)) of 1100 nM. It also gave a GI50 (NCI-H226) of 245 nM, a CC50 (NCI-H226; [13]) of 7240 nM and a TGI (NCI-H226; read-out: pTGI (converted)) of 1820 nM. The IC50 [10] was 2 nM, the inhibition (A549 [11]) was “Dose-dependent effect” and the inhibition [12] was 69%. It also gave a GI50 (NCI-H522) of 178 nM, a CC50 (NCI-H522; [13]) of 5890 nM and a TGI (NCI-H522; read-out: pTGI (converted)) of 1740 nM.
